Experimental data from publication PMC2881163 (The journal of physical chemistry. B, 2010).
Each block holds one substance with its values, some of them ahead of it.

Key:
[1] = Dynamic light scattering of aqueous solutions; assay type: physicochemical; settings: 25 °C; for z-average diameter of micelles: DLS cumulant analysis, water, concentrations above the CMC, mean ± SD
In short: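 He-Ne laser (632.8 nm) with backscatter detection at 173°, 25 °C, using water viscosity 0.8937 cP and refractive index 1.333. Samples diluted from stock in Milli-Q water and filtered (0.02 μm). Solvent scattering was subtracted and plotted against concentration, with the inflection taken as the CMC. Triton X-100 served as positive control and a non-amphiphilic peptide as negative control. Triplicate samples were each read three times. Z-average came from a single-exponential cumulant fit and size distribution from a multi-exponential fit.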

[2] = Surface tension, Du Nouy ring tensiometer; assay type: physicochemical; settings: aqueous solution, 25 °C; for surface tension: at 10 mM, triplicate solutions
In short: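 Test compound solutions were equilibrated to 25 °C. The ring was immersed 5 mm below the surface, then retracted automatically at 5 mm/min. Between measurements the ring was rinsed with water and ethanol and flamed. Solutions were prepared in triplicate.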

[3] = tested on: mice; settings: cited from earlier work
[4] = low, clinically relevant concentrations; cited from earlier work
[5] = Stability of CMS in solution; assay type: physicochemical; settings: 0.9% saline, 25 °C, over 120 hr
[6] = cited from earlier work

Substance: Colistin
z-average diameter of micelles [1]: 2.07 ± 0.3 nm
interfacial tension after the CMC [2]: approximately 40 dynes/cm
surface tension [2]: 35–40 mN/m
LD50 [3]: 217.7 mg/kg

z-average diameter of micelles [1]: 8.17 ± 0.59 nm
Substance: Triton X-100

Substance: colistin methanesulfonate [CMS]
z-average diameter of micelles [1]: ~1.98 ± 0.36 nm
conversion of CMS to colistin in plasma and urine in vivo [4]: rapid
surface tension [2]: 35–40 mN/m
LD50 [3]: 5.43 mg/kg
conversion of CMS to colistin, initial concentration 0.052 mM ([5]; n = 3, HPLC of colistin formed): Rapid conversion
conversion of CMS to colistin, initial concentration 0.52 mM ([5]; n = 3, HPLC of colistin formed): Less rapid conversion
degradation of CMS, initial concentration 5.2 mM ([5]; n = 3, well above the CMC): negligible
degradation of CMS, initial concentration 52 mM ([5]; n = 3, well above the CMC): negligible
conversion of CMS to colistin in buffer solutions in vitro ([6]; <100 μg/mL at 37 °C): rapid
stability of concentrated CMS solutions with respect to formation of colistin ([6]; >70 mg/mL, relevant to commercial pharmaceutical formulations): stable for extended periods

light scattering above that of water ([1]; DLS, up to 20 mM, no reliable size data could be obtained): negligible
Substance: polymyxin B nonapeptide hydrochloride [PMBN]
